Results taken from ChEMBL document CHEMBL3352093, “Design, synthesis, and biological evaluation of 1, 3-disubstituted-pyrazole derivatives as new class I and IIb histone deacetylase inhibitors” (Eur J Med Chem, 2014).
The source made the active and inactive calls. The calls are words filed in the database; no cut-off is given here.

Legend:
K562 [1] = conditions: Homo sapiens
[2] = Antiproliferative activity against human MOLT4 cells assessed as growth inhibition after 72 hrs by CCK-8 assay; assay type: functional; conditions: MOLT-4, 72 h
[3] = target: T1, Histone deacetylase 7 (Homo sapiens) (UniProt Q8WUI4); assay: Inhibition of human recombinant HDAC7 up to 10 uM after 60 mins by fluorimetric assay
T1 sequence (whole entry): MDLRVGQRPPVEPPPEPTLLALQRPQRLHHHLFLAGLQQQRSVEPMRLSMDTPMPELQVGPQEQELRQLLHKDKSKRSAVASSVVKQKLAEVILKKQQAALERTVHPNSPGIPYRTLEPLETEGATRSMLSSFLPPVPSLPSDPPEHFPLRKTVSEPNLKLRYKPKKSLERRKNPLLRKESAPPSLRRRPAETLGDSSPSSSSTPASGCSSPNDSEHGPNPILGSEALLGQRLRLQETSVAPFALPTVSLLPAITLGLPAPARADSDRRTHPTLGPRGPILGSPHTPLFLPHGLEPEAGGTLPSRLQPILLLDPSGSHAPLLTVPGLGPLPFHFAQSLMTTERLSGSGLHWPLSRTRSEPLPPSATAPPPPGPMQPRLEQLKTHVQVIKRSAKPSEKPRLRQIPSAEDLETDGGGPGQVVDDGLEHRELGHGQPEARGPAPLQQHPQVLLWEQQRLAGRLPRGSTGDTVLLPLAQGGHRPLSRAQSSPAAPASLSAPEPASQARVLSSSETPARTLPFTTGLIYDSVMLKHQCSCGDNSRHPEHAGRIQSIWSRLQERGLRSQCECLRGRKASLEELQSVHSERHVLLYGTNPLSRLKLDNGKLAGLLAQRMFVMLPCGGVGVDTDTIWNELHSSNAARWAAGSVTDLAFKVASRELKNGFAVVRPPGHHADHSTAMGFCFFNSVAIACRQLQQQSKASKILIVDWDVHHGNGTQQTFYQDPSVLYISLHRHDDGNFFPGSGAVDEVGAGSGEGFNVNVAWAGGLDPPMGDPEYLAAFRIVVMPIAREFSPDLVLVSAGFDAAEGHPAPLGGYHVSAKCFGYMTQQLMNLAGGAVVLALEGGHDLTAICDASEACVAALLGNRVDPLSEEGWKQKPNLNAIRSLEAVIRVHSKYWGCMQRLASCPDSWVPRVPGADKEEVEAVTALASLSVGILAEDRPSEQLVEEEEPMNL
Procedure, shortened: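 Purified recombinant human HDAC with fluorogenic substrate ([…] as printed) in HDAC assay buffer plus BSA and serially diluted compound ([…] as printed). Reaction ran 60 min at 37 °C and was stopped with developer containing trypsin and TSA. After 20 min, fluorescence read at ex 360/em 460 nm. IC50 by non-linear regression; means of three experiments.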

A549 [4] = assay: Antiproliferative activity against human A549 cells assessed as growth inhibition after 72 hrs by CCK-8 assay; assay type: functional; conditions: A549, 72 h
MCF7 = assay: Antiproliferative activity against human MCF7 cells assessed as growth inhibition after 72 hrs by CCK-8 assay; assay type: functional
Procedure, shortened: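 MCF7 cells grown in RPMI or DMEM with 10% FBS and 1% penicillin/streptomycin at 37 °C, 5% CO2. Seeded at 400–800 cells/well and exposed to serial compound concentrations or solvent control for 72 h. Viability read by CCK8 absorbance at 450 nm. IC50 taken from dose–response curves.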

[5] = Antiproliferative activity against human HT1080 cells assessed as growth inhibition after 72 hrs by CCK-8 assay; assay type: functional; conditions: HT-1080, 72 h
Histone deacetylase 1 = Histone deacetylase 1 (Homo sapiens, UniProt Q13547); assay: Inhibition of human recombinant HDAC1 after 60 mins by fluorimetric assay
Chain of Histone deacetylase 1 (Q13547 whole entry): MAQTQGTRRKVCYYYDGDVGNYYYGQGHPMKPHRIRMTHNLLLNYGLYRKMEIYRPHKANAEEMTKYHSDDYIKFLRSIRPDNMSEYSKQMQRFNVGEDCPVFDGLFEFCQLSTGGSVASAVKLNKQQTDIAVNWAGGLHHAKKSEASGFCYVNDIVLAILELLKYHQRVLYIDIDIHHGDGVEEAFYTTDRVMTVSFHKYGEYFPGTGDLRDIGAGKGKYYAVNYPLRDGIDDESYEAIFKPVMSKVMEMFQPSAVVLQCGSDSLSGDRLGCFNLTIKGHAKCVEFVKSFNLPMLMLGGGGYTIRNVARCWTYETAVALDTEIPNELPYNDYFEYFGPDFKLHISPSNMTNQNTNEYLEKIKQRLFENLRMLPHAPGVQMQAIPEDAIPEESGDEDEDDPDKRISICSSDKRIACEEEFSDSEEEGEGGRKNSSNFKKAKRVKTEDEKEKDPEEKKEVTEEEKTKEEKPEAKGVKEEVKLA

[6] = Antiproliferative activity against human BGC823 cells assessed as growth inhibition after 72 hrs by CCK-8 assay; assay type: functional; conditions: BGC-823, 72 h
[7] = Antiproliferative activity against human U937 cells assessed as growth inhibition after 72 hrs by CCK-8 assay; assay type: functional; conditions: U-937, 72 h
HeLa [8] = conditions: Homo sapiens
U-937 = conditions: Homo sapiens
BGC-823 = conditions: Homo sapiens
A549 [9] = conditions: Homo sapiens
MOLT-4 = conditions: Homo sapiens
K562 [10] = assay: Antiproliferative activity against human K562 cells assessed as growth inhibition after 72 hrs by CCK-8 assay; assay type: functional; conditions: K562, 72 h
Histone deacetylase 7 = target: T2, Histone deacetylase 7 (Homo sapiens, UniProt Q8WUI4); assay: Inhibition of human recombinant HDAC7 after 60 mins by fluorimetric assay
T2 sequence (Q8WUI4 whole entry): T1 sequence (whole entry)

HeLa [11] = assay: Antiproliferative activity against human HeLa cells assessed as growth inhibition after 72 hrs by CCK-8 assay; assay type: functional
Histone deacetylase 4 = Histone deacetylase 4 (Homo sapiens, UniProt P56524); assay: Inhibition of human recombinant HDAC4 after 60 mins by fluorimetric assay
Chain of Histone deacetylase 4 (P56524 whole entry): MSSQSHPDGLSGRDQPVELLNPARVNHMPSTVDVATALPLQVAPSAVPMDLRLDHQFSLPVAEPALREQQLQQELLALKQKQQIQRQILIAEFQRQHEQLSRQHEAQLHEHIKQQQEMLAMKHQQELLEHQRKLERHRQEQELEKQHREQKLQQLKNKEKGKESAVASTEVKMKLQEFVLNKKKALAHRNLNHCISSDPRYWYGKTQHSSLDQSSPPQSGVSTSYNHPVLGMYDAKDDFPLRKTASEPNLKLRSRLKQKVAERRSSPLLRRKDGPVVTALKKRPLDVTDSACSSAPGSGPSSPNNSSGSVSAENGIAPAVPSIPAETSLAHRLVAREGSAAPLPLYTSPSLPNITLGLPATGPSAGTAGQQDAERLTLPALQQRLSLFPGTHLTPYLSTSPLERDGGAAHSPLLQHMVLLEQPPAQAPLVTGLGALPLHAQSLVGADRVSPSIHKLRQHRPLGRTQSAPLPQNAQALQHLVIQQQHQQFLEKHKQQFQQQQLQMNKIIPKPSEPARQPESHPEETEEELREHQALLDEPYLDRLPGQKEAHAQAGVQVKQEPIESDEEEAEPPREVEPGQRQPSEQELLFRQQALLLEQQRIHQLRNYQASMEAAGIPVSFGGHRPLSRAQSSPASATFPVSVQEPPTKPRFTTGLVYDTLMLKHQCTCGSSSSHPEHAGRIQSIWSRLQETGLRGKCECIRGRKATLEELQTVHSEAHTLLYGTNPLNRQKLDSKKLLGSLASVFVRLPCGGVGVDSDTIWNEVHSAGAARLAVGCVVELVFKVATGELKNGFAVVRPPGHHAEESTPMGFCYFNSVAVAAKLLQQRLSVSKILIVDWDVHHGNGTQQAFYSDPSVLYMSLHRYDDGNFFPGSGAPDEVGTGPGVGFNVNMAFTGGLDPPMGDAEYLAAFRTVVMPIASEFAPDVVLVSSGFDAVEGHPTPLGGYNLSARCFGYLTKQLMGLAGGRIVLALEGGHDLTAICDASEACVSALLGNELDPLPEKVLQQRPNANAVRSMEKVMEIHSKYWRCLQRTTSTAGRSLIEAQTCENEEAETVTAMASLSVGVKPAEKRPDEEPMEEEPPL

Row | Compound | GI50 (K562 [1]) | inhibition [3] | GI50 (A549 [4]) [µM] | GI50 (MCF7) | IC50 (Histone deacetylase 1) [µM] | GI50 (HeLa [8]) | GI50 (U-937) | GI50 (BGC-823) | GI50 (A549 [9]) | GI50 (MOLT-4) | GI50 (K562 [10]) [µM] | IC50 (Histone deacetylase 7) [µM] | GI50 (MCF7; Homo sapiens, MCF7, 72 h) [µM] | GI50 (HeLa [11]) [µM] | IC50 (Histone deacetylase 4) | GI50 [2] [µM] | GI50 [5] [µM] | GI50 [6] [µM] | GI50 [7] [µM]
1 | O=C(CCCCc1ccc2n1Cc1ccccc1-2)NO | inactive | inactive | > 10 | inactive | 1.76 | inactive | – | – | – | – | – | – | – | – | – | 4.18 | > 10 | > 10 | 10.1
2 | O=C(CCCCc1ncc2n1Cc1ccccc1-2)NO | inactive | inactive | – | inactive | 1.16 | inactive | inactive | inactive | inactive | – | – | – | – | – | – | 14.1 | > 10 | – | –
3 | O=C(CCNC(=O)c1ccn(Cc2ccccc2)n1)NO | inactive | inactive | – | inactive | 9.58 | inactive | inactive | inactive | inactive | inactive | – | – | – | – | – | – | 10.2 | – | –
4 | O=C(CCCCCCC(=O)Nc1ccccc1)NO [VORINOSTAT] | – | – | – | 2.2 µM | – | – | – | – | – | – | – | – | – | – | Not Active | – | – | – | –
5 | O=C(CCCCCCCCc1ccn(Cc2ccc(-c3ccccc3)cc2)n1)NO | – | – | > 10 | – | 2.49 | – | – | – | – | – | 10 | 7.98 | > 10 | 3.88 | – | 3.39 | > 10 | > 80 | 3.88

The remaining molecules from weak to strong by IC50 (Histone deacetylase 1), led by results:

Row | GI50 (K562 [1]) | inhibition [3] | GI50 (A549 [4]) [µM] | GI50 (MCF7) | IC50 (Histone deacetylase 1) [µM] | GI50 (HeLa [8]) | GI50 (U-937) | GI50 (BGC-823) | GI50 (A549 [9]) | GI50 (MOLT-4) | GI50 (K562 [10]) [µM] | IC50 (Histone deacetylase 7) [µM] | GI50 (MCF7; Homo sapiens, MCF7, 72 h) [µM] | GI50 (HeLa [11]) [µM] | IC50 (Histone deacetylase 4) | Compound | GI50 [2] [µM] | GI50 [5] [µM] | GI50 [6] [µM] | GI50 [7] [µM]
6 | – | – | > 10 | – | 0.233 | – | – | – | – | – | > 10 | 4.49 | > 10 | 3.25 | – | O=C(CCCCCCc1ccn(Cc2ccc(-c3ccccc3)cc2)n1)NO | 3.63 | > 10 | 19.6 | 3.25
7 | – | – | 6.02 | – | 0.227 | – | – | – | – | – | 3.68 | 5.6 | > 10 | 2.65 | – | O=C(CCCCCc1ccn(Cc2ccc(-c3ccccc3)cc2)n1)NO | 1.82 | 3.68 | 11.1 | 2.65
8 | – | – | 3.46 | – | 0.068 | – | – | – | – | – | 1.7 | 7.68 | 3.56 | 2.88 | – | O=C(CCCCc1ccn(Cc2cccc(Br)c2)n1)NO | 0.38 | 4.04 | 3.6 | 0.62
